Assay results reported in ChEMBL document CHEMBL3865828, “Total synthesis of 8-(6″-umbelliferyl)-apigenin and its analogs as anti-diabetic reagents” (2016).
Active and inactive are the calls of the source. The rule behind the calls is not given here.

How the values were obtained:
Format in all cases: functional
3T3-L1 [1] = assay: Increase in glucose uptake in serum-starved mouse 3T3L1 adipocytes at 10 uM pretreated followed by glucose addition measured under basal condition by glucose oxidase peroxidase method
Procedure, shortened: (§1)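 3T3-L1 adipocytes, used 8–10 days after differentiation (IBMX/dexamethasone/insulin for 48 h, then insulin for 2 days), were incubated with agents in KRH buffer. Glucose in KRH was measured at 0 h and 4 h by glucose oxidase–peroxidase kit, and the difference was taken as consumed glucose. Metformin was the positive control. Data are mean ± SEM of independent experiments.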

3T3-L1 [2] = assay: Increase in 2-NBDG uptake in serum-starved mouse 3T3L1 adipocytes at 10 uM measured under basal condition by inverted fluorescence microscopy
Procedure, shortened: (§2)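 Adipocytes from 3T3-L1 cells, differentiated 2 days post-confluence in DMEM with 0.5 mM IBMX, dexamethasone and insulin for 48 h, then 2 days in DMEM (10% FBS) with insulin alone. Used 8–10 days after differentiation start. After 1-h serum starvation, cells got agents in KRH for 0.5 h, then […] 2-NBDG for 1 h. They were washed 3× with KRH and imaged by inverted fluorescence microscopy. Metformin was the control.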

3T3-L1 [3] = assay: Increase in glucose uptake in serum-starved mouse 3T3L1 adipocytes at 1 mmol/L pretreated followed by glucose addition measured under basal condition by glucose oxidase peroxidase method; procedure, shortened: as §1
3T3-L1 [4] = assay: Increase in 2-NBDG uptake in serum-starved mouse 3T3L1 adipocytes at 1 mM measured under basal condition by inverted fluorescence microscopy; procedure, shortened: as §2

Structure (SMILES)	Activity (3T3-L1 [1])	Activity (3T3-L1 [2])	Activity (3T3-L1 [3])	Activity (3T3-L1 [4])
O=c1cc(-c2ccc(O)cc2)oc2cc(O)cc(O)c12	Active	–	–	–
O=c1ccc2cc(-c3c(O)cc(O)c4c(=O)cc(-c5ccccc5)oc34)c(O)cc2o1	Active	–	–	–
COc1cc2oc(=O)ccc2cc1-c1c(O)cc(O)c2c(=O)cc(-c3ccccc3)oc12	Active	–	–	–
COc1cc2oc(=O)ccc2cc1-c1c(O)cc(O)c2c(=O)c(O)c(-c3ccc(O)c(O)c3)oc12	Active	Active	–	–
O=c1c(O)c(-c2ccc(O)c(O)c2)oc2cc(O)cc(O)c12	Active	–	–	–
COc1cc2oc(=O)ccc2cc1-c1c(O)cc(O)c2c(=O)cc(-c3ccc(O)c(O)c3)oc12	Active	Active	–	–
O=c1cc(-c2ccc(O)c(O)c2)oc2cc(O)cc(O)c12	Active	–	–	–
O=c1ccc2cc(-c3c(O)cc(O)c4c(=O)cc(-c5ccc(O)cc5)oc34)c(O)cc2o1	48%	Active	–	–
O=c1cc(-c2ccccc2)oc2cc(O)cc(O)c12	Active	–	–	–
COc1cc2oc(=O)ccc2cc1-c1c(O)cc(O)c2c(=O)cc(-c3ccc(O)cc3)oc12	57%	Active	–	–
CN(C)C(=N)NC(=N)N	–	–	Active	Active
